From PubChem
Shown are actives, neighbours in structure and some others; about 2.7% of the full set was active somewhere.
PAFAH1B3 inh: PAFAH1B3 enzyme inhibitors, primary screen, biochemical, fluorescence polarization, human | Platelet-activating factor acetylhydrolase IB subunit alpha1 (Homo sapiens), Q15102 | recombinant PAFAH1B3, FP-rhodamine probe | inhibition, % at 3.39 µM | 340,000 tested, 0.28% active | AID 492972, 2010;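 active = inhibition above the screen-wide average of all tested compounds plus 3 SD, cut at about 25% in these data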;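 note: 0% = enzyme with DMSO only and 100% = wells lacking PAFAH1B3 protein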
Target sequence (Q15102 whole entry, looked up): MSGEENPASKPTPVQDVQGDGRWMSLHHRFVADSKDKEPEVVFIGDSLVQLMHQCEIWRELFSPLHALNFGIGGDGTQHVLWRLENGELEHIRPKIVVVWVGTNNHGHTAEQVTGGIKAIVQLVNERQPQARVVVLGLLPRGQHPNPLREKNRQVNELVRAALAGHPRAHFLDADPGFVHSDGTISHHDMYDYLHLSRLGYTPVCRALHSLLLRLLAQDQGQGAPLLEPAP
PAFAH2 FP inh: PAFAH2 enzyme inhibitors, primary screen, biochemical, fluorescence polarization, human; AID 492956, 2010; 340,000 tested, 0.99% active; recombinant PAFAH2, FP-rhodamine activity probe; Platelet-activating factor acetylhydrolase 2, cytoplasmic (Homo sapiens), Q99487; inhibition, % at 3.39 µM;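 active = inhibition above the mean over all tested compounds plus 3 SD, cut at about 30% in these data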;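 note: inhibitors block probe labeling of enzyme so polarization drops; 0% = enzyme with DMSO and 100% = wells lacking PAFAH2 protein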
RBBP9 inh: human RBBP9 inhibitors, primary screen, biochemical, fluorescence polarization, FP-Rh probe, HTS | inhibition, % at 7.94 µM | 220,000 tested, 0.2% active | Serine hydrolase RBBP9 (Homo sapiens), O75884 | recombinant RBBP9;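 active = inhibition above the campaign mean of all tested compounds plus 3 SD, cut at about 14% in these data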;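 note: plate controls were DMSO wells with RBBP9 for no effect and wells lacking RBBP9 protein for full effect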
Target sequence (O75884 whole entry, looked up): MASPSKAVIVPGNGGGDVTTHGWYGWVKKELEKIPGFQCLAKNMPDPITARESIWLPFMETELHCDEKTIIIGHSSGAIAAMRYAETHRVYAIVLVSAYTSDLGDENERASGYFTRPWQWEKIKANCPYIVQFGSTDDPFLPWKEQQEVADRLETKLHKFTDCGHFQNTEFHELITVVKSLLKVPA
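Assay system: recombinant human RBBP9; Reagent: Serine-hydrolase probe FP-Rh, 375 nM pre-mixing; Doses: 7.94 µM single dose, 0.794% DMSO; Incubation: 30 min then 45 min, 25 °C; Detection: fluorescence polarization (mP), excitation 525 nm, emission 598 nm; Evaluation: percent inhibition from mP, scaled between DMSO and no-protein wells.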
pPAFAH FP inh: pPAFAH enzyme inhibitors, primary screen, biochemical, fluorescence polarization, human; Platelet-activating factor acetylhydrolase (Homo sapiens), Q13093; recombinant pPAFAH, FP-rhodamine probe fluorescence polarization; inhibition, % at 3.39 µM; 330,000 tested, 1.5% active;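 active = inhibition above the mean inhibition across the screen plus 3 SD, cut at about 25% in these data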;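 note: inhibitors block binding of the rhodamine activity-based probe so polarization drops; 0% = enzyme with DMSO and 100% = wells lacking pPAFAH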
PAFAH1B2 FP inh: PAFAH1B2 enzyme inhibitors, primary screen, biochemical, fluorescence polarization, human. inhibition, % at 3.39 µM. Platelet-activating factor acetylhydrolase IB subunit alpha2 (Homo sapiens), P68402. AID 492953, 2010. 340,000 tested, 1.2% active. recombinant PAFAH1B2, FP-rhodamine activity probe;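 active = inhibition above the mean of all tested compounds plus 3 SD, cut at about 24% in these data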;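 note: 0% = enzyme with DMSO and 100% = wells lacking PAFAH1B2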
Target sequence (P68402 whole entry, looked up): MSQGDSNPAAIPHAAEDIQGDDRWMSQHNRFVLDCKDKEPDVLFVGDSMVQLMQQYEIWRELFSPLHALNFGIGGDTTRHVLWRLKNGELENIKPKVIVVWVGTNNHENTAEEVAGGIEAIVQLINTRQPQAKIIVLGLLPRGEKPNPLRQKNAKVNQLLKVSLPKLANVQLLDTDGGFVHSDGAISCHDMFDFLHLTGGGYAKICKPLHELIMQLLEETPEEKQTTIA
* hit, by the source's call; . = no result given.

SMILES	PAFAH1B3 inh	PAFAH2 FP inh	RBBP9 inh	pPAFAH FP inh	PAFAH1B2 FP inh
O=[N+]([O-])c1ccccc1/C=C/C=N/n1c(-c2ccccc2)n[nH]c1=S	4.6	-1.4	2.0	4.7	-0.7
O=C(COC(=O)Cc1cccc(C(F)(F)F)c1)NC(=O)NC1CCCC1	15.0	3.5	.	5.7	0.5
O=C1CCCCCCC1Sc1ccccc1[N+](=O)[O-] (stereo unspecified)	15.0	-0.4	-10.4	0.1	4.7
Cc1snc(SCc2ccc(Cl)cc2)c1C#N	2.5	-2.1	.	7.7	27.8*
Cc1ccc(CNC(=O)CCn2cc(-c3ccc(F)cc3)nc2-c2ccncc2)cc1	0.9	0.7	.	3.0	29.4*
CCOC(=O)c1c(NC(=O)c2ccco2)sc2c1CCCC2	1.2	-9.2	-12.3	0.9	-0.9
COc1cc(CCCN2CCNC[C@H]2Cc2cccc3ccccc23)cc(OC)c1OC	0.1	4.1	.	-0.5	4.3
Cc1ccc(NC(=O)CN(C)C(=O)CCC(=O)N2CCOCC2)cc1	5.2	3.3	.	2.7	2.2
Cc1ccc(SC(C)c2nc(-c3cccnc3)no2)cc1 (stereo unspecified)	8.1	-0.1	12.7	-2.0	26.5*
COc1ccc([N+](=O)[O-])cc1N(CC(=O)NCCSc1ccc(C)cc1)S(C)(=O)=O	3.8	8.0	0.3	-7.0	31.4*
O=C(COC(=O)c1cccc2ccccc12)Nc1ncc(C(F)(F)F)cc1Cl	-3.7	-0.7	0.4	1.9	-0.7
Cc1ccccc1NC(=O)CSc1ccsc1[N+](=O)[O-]	13.6	22.1	-6.2	27.0*	3.7
CCCCc1ccc(S(=O)(=O)NCCCN2CCCC2=O)cc1	4.1	4.0	.	27.9*	7.6
O=C(COc1ccc(S(=O)(=O)Nc2ccccc2)cc1)NCc1cccnc1	8.3	0.5	-4.6	29.4*	-0.5
Nc1ccc2nc(-c3ccccc3)c(-c3ccccc3)nc2c1	8.7	9.1	.	26.9*	13.9
O=C(Nc1c2c(nn1-c1ccc(F)cc1)CS(=O)C2)c1ccc(S(=O)(=O)N2CCOCC2)cc1 (stereo unspecified)	4.9	3.0	-0.9	-3.9	25.6*
COC(=O)C(C)Oc1ccc2c3c(c(=O)oc2c1)CCCCC3 (stereo unspecified)	-0.7	2.5	-2.5	27.7*	0.6
COc1cc(/C=C2\SC(=S)NC2=O)ccc1OS(=O)(=O)c1ccccc1	.	.	-16.2	1.7	.
CCC(CO)NCc1cc(OC)c(OCC(=O)NCCc2ccccc2)cc1Br (stereo unspecified)	0.1	8.3	-6.6	4.7	4.0
CN1C(=O)c2cccc(NC(=O)CCc3ccccc3)c2C1=O	1.0	9.8	-4.9	-1.2	4.7
COc1ccc2c(c1)c(CC(=O)OCC(N)=O)c(C)n2C(=O)c1ccc(Cl)cc1	4.9	-9.5	-0.8	24.7*	1.7
COc1ccc(NC(=O)CSc2nnc(Cc3cccn3C)n2-c2ccc(C)cc2)cc1OC	3.6	2.7	-2.6	32.3*	3.1
C=CCn1c(O)c(N=Nc2ccccc2)c2ccccc21	8.2	-2.6	.	1.5	3.0
COc1ccc(S(=O)(=O)N(C)C[C@H]2Oc3ccc(NS(=O)(=O)c4ccc(F)cc4)cc3C(=O)N([C@H](C)CO)C[C@@H]2C)cc1	4.2	-0.5	.	13.5	24.5*
C/C(=N/OC(=O)C1CC12CCC2)c1ccc(Br)cc1 (stereo unspecified)	5.2	50.6*	0.1	4.8	52.5*
SMILES	PAFAH1B3 inh	PAFAH2 FP inh	RBBP9 inh	pPAFAH FP inh	PAFAH1B2 FP inh
COC(=O)CNC(c1ccccc1)c1cc(Br)ccc1NC(=O)CNC(=O)OCc1ccccc1 (stereo unspecified)	5.5	10.3	-2.6	29.4*	9.2
O=C1CSC(c2cccc([N+](=O)[O-])c2)N1C1CC2CCC1C2 (stereo unspecified)	-1.6	2.5	-10.6	0.4	24.2*
COC(=O)c1cc(Cn2nc(C(=O)O)c3ccccc3c2=O)oc1C	8.0	-2.8	.	0.8	-3.1
Cc1ccn2c(NC(=O)C(C)(C)Oc3ccc(Cl)cc3)c(-c3cccs3)nc2c1	-0.3	-0.7	-1.1	3.9	-0.4
O=C(NCC1CC1)c1cc([N+](=O)[O-])cc([N+](=O)[O-])c1	15.7	-3.1	.	-3.3	10.9
O=C(CN1CCN(S(=O)(=O)c2ccc(Br)cc2)CC1)N/N=C/c1ccc(Br)s1	2.9	6.9	-6.8	-0.4	19.7
CCN(CC)S(=O)(=O)c1cccc(-c2n[nH]c(=S)n2Cc2ccccc2)c1	10.2	-2.6	-4.3	2.2	2.1
NC(=O)COC(=O)CC12CC3CC(CC(Br)(C3)C1)C2	9.5	2.5	-4.3	5.6	26.5*
CC1(C)CC2CC(C)(CN2C(=O)COC(=O)c2ccc(Cl)c(N)c2)C1 (stereo unspecified)	0.6	12.2	-0.8	7.4	8.2
Cc1ccc(NCC(=O)N=Nc2c(O)[nH]c3ccc([N+](=O)[O-])cc23)cc1	.	.	13.5	25.4*	.
Oc1ccc(NCc2cccs2)cc1	7.7	-9.4	.	28.0*	2.9
Cc1cc(=O)oc2c3c(cc(OCC(=O)N[C@@H](CC(C)C)C(=O)O)c12)OC(C)(C)CC3	3.7	12.5	.	0.5	35.4*
CCOc1ncccc1C(=O)OCC(=O)Nc1ncc(C(F)(F)F)cc1Cl	0.5	17.0	-12.0	26.5*	-3.1
Cc1cc(NS(=O)(=O)c2ccc(Nc3nc(-c4sc(NC(=O)c5ccccc5)nc4C)cs3)cc2)no1	.	.	0.9	68.9*	.
COc1ccc(CC(=O)NC2CC2)cc1OC	10.8	-7.4	.	5.0	0.7
CCN1CCN(C(=O)Cn2nc(C)c3sc4ccccc4c3c2=O)CC1	0.4	7.5	.	4.3	0.7
CC1CC(C)CN(C2CCCCC2NS(=O)(=O)c2ccc(Cl)cc2)C1 (stereo unspecified)	7.8	4.9	.	1.8	-1.2
CC(=O)Oc1ccc(C(c2ccc(OC(C)=O)cc2)c2ccccn2)cc1	5.8	-1.6	25.4*	-0.3	20.1
O=C(O)c1cccc(S(=O)(=O)Nc2ccc3oc(=O)sc3c2)c1	7.3	-4.0	7.1	4.0	26.9*
CCN1C(=O)[C@H]2[C@@H](c3ccc(-c4ccc(C(C)=O)cc4)cc3)N[C@@](C)(C(=O)OC)[C@H]2C1=O	4.3	-3.1	.	3.0	3.7
COc1ccc(/C=C\c2cc(OC)c(OC)cc2CC[N+](C)(C)C)cc1OC	6.3	3.4	6.8	-2.4	4.3
COc1ccc(-c2noc(CCC(=O)Nc3nc4ccccc4s3)n2)cc1	.	.	2.5	-0.4	.
CCCCC(O)(c1ccc(OC)cc1)C(CN1CCOCC1)c1ccccc1 (stereo unspecified)	8.6	-4.0	.	-3.5	24.4*
